# Compounds with a hit are over-represented: about 2.8% of the library has one in this group of screens.
# DENV2 CPE rescue: DENV2-induced cell death inhibition | DENV2-infected cells, cytopathic effect rescue, plate reader | CPE inhibition, % at 9.99 µM | actives 1.7% (n = 350,000) | AID 651640; in the data active means CPE inhibition above about 20%, passing the limit was not always enough; tested in BHK-21 cells;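 further: 0% = median of neutral control wells and 100% = median of positive control wells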
# SIRT5 inh: sirtuin-5 (human) deacylase inhibition. Q9NXA8. Purified SirT5, succinyl-peptide AMC, trypsin-coupled fluorescence. inhibition, % at 15 µM. actives 1.1% (n = 330,000); in the data active means inhibition above about 15%
# E-sel inducer: E-selectin induction on HUVECs; activation, % at 7.58 µM; actives 0.37% (n = 260,000); HUVEC E-selectin immunofluorescence imaging; normalized: neutral wells 0, TNF-alpha wells 100; P16581;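 active means mean E-selectin-positive cell signal at least 10% of the positive control, reached in at least 60% of replicates, without over 20% cell loss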
# Target sequence (P16581 whole entry, looked up): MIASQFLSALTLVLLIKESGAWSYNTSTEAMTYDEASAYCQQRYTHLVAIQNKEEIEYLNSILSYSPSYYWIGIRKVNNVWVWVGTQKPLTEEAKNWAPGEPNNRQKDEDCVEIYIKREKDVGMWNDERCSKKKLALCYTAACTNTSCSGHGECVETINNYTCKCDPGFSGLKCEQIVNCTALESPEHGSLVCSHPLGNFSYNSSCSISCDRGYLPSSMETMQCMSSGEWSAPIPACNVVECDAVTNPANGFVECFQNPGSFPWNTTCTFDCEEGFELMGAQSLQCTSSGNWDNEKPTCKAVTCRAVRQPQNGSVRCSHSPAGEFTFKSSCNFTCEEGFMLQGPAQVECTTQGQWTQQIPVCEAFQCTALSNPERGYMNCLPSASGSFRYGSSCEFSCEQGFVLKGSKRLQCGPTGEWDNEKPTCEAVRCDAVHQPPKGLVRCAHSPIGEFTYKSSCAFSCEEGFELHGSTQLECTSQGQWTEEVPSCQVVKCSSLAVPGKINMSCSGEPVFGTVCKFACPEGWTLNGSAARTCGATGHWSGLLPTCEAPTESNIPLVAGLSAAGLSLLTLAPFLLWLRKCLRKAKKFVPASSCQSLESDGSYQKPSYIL
#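 Assay system: HUVEC primary endothelial cells. Input: 3,000 HUVEC seeded per well. Doses: one compound dose added by pin transfer. Read-out basis: % PE-positive cells. Benchmarks: TNF-alpha high, DMSO low. Detection: immunofluorescence imaging. Buffer or medium: EGM-2, gelatin.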
# * marks the source's active call; other numbers are inactive results; ? = inconclusive; / = not tested or not shown.
SMILES,DENV2 CPE rescue,SIRT5 inh,E-sel inducer
CO[C@@H]1CN(C)C(=O)c2cc(NC(C)=O)ccc2OC[C@H](C)N(Cc2nccs2)C[C@@H]1C,59*,-1,0
CCc1cc(Cn2nc(-c3ccccc3)cc2C(=O)NCC2CC2)on1,48*,/,0
COc1ccc(C(=O)Nc2ccc3c(c2)OC[C@@H](C)N(C(C)=O)C[C@H](C)[C@@H](OC)CN(C)C3=O)cc1,-8,2,0
C[C@@H]1CCCCO[C@@H](CN(C)Cc2ccc3c(c2)OCO3)[C@H](C)CN([C@@H](C)CO)C(=O)c2cc(NC(=O)NC3CCCCC3)ccc2O1,44*,-2,0
O=C(CN1CCOCC1)N1CCCCN2[C@H](CO)[C@H](c3ccc(C#Cc4ccccc4)cc3)[C@@H]2C1,31*,1,0
O=C(COC(=O)c1nc(Cl)ccc1Cl)Nc1ccc(Cl)cc1,3,0,0
COCCCNC(=O)CCCn1c(=O)c2ccccc2n(Cc2cccc([N+](=O)[O-])c2)c1=O,6,3,-1
CCCNC(=O)N1CC2(CN(S(=O)(=O)c3ccccc3)C2)c2c(n(C)c3cc(OC)ccc23)[C@H]1CO,-4,-3,0
O=C(C[C@H]1CC[C@H]2[C@@H](COC[C@H](O)CN2C(=O)Nc2ccc(F)cc2)O1)NCCCN1CCOCC1,0,4,0
COc1ccc2c3c([nH]c2c1)[C@@H](CO)N(Cc1ccccc1F)CC31CN(C)C1,-4,/,0
CC(=O)C[C@@H](O)CC(=O)[C@@H]1OC(=O)CCCCC/C=C/Cc2ccccc21,-11,24*,0
Cc1nc(/N=C\c2ccc(N(C)C)cc2)sc1C,33*,-5,0
COc1ccc(NC(=O)N2CCCCN3[C@H](CO)[C@@H](c4ccc(-c5ccccc5F)cc4)[C@@H]3C2)cc1,-7,18*,0
CCOC(=O)[C@@H]1[C@H]2COc3cc(OC)ccc3[C@@H]2N2C(=O)N(c3cccc(C)c3)C(=O)[C@]12C,-15,/,0
C[C@@H]1CN([C@@H](C)CO)C(=O)c2cc(C#CCN(C)C)cnc2O[C@@H]1CN(C)C(=O)c1cccc(F)c1,-1,-2,0
O=C(C[C@H]1CC[C@@H]2[C@H](COC[C@@H](O)CN2S(=O)(=O)c2ccccc2)O1)N1CCOCC1,?,3,0
N#C[C@H]1[C@H](c2ccc(C#CC3CCCCC3)cc2)[C@H](CO)N1C(=O)Cc1ccccn1,1,-3,0
CCC(=O)N1CCCCN2[C@@H](CO)[C@H](c3ccc(C#Cc4ccccc4F)cc3)[C@@H]2C1,-18,2,0
C[C@@H]1CN([C@@H](C)CO)S(=O)(=O)c2ccc(C3=CCCC3)cc2O[C@@H]1CN(C)S(=O)(=O)c1cn(C)cn1,16,-16,1
COc1ccc(S(=O)(=O)Nc2ccc3c(c2)C(=O)N([C@H](C)CO)C[C@@H](C)[C@@H](CN(C)S(=O)(=O)c2ccccc2)OCCCC[C@@H](C)O3)cc1,-6,24*,0
Cn1cccc1C(=O)OCC(=O)NC(=O)c1ccc(Cl)cc1,26*,-3,0
C[C@H](CO)N1C[C@H](C)[C@@H](CN(C)S(=O)(=O)c2ccc(Cl)cc2)Oc2ccc(NC(=O)CCN3CCOCC3)cc2CC1=O,-9,12,0
CCC(=O)N1CC2(CCN(Cc3cncnc3)CC2)c2c([nH]c3cc(OC)ccc23)[C@H]1CO,-2,/,0
C[C@H](CO)N1C[C@H](C)[C@H](CN(C)Cc2cccc(F)c2)Oc2ncc(C#C[C@@H](C)O)cc2C1=O,18,24*,1
Cc1ccc(S(=O)(=O)N(C)C[C@@H]2Oc3ccc(NS(=O)(=O)c4ccc(F)cc4)cc3C(=O)N([C@@H](C)CO)C[C@@H]2C)cc1,5,/,0
SMILES,DENV2 CPE rescue,SIRT5 inh,E-sel inducer
COc1ccc(C(=O)CCC(=O)NCc2cc(OC)cc(OC)c2)cc1,35*,0,/
Nc1nnc(SCc2nnc(-c3ccccc3)o2)s1,-5,-3,523*
C[C@@H]1CCCCO[C@H](CN(C)Cc2ccccc2)[C@H](C)CN([C@H](C)CO)C(=O)c2cc(NS(=O)(=O)c3cn(C)cn3)ccc2O1,5,-21,0
C[C@H](CO)N1C[C@H](C)[C@@H](CN(C)C(=O)C2CC2)Oc2ncc(C#CC3CCCC3)cc2C1=O,25*,0,-1
O=S(=O)(c1cccs1)N1CCCCN2[C@H](C1)[C@H](c1ccc(C3=CCCC3)cc1)[C@@H]2CO,-8,2,-1
C[C@@H]1CN([C@@H](C)CO)C(=O)c2cccc(NC(=O)C3CC3)c2O[C@H]1CN(C)CC1CC1,15,2,-3
COc1ccccc1-c1csc(C(C)(O)c2cccc(F)c2)n1 (stereo not drawn),6,/,0
CCN(CC)c1ccc(/C=N/N2CCN(Cc3ccccc3Cl)CC2)c(O)c1,7,0,/
C[C@@H]1CCCCO[C@@H](CN(C)Cc2ccncc2)[C@H](C)CN([C@H](C)CO)C(=O)c2cc(NS(=O)(=O)c3ccccc3)ccc2O1,-5,1,/
O=C(OCc1cn([C@H]2CN(C(=O)C3CCCCC3)[C@@H](c3ccccc3)C[C@@H]2O)nn1)c1ccccc1,25*,5,/
CC(C)NC(=O)N1Cc2cc(C(=O)NC3CCCC3)nc(-c3cccc(-c4cccnc4)c3)c2[C@H]1CCO,6,-1,3
CC(C)NC(=O)N1[C@@H](CO)[C@@H]2c3ccccc3N(C(=O)Nc3ccc(Cl)cc3)C[C@@H]21,-3,0,1
COc1ccc(C#Cc2ccc([C@H]3[C@H]4CN(C(C)=O)CC(=O)N4[C@H]3CO)cc2)cc1,?,-5,0
CO[C@H]1CN(C)C(=O)c2ccc(NC(=O)C3CCC3)cc2OC[C@@H](C)NC[C@@H]1C,-4,-1,0
Cc1c(NCc2cccnc2)cccc1C(=O)O,3,-1,0
COc1ccc(S(=O)(=O)Nc2ccc3c(c2)C(=O)N([C@@H](C)CO)C[C@@H](C)[C@@H](CN(C)S(=O)(=O)c2ccccc2)OCCCC[C@H](C)O3)cc1,21*,11,0
C[C@@H]1CCCCO[C@H](CN(C)CC2CC2)[C@H](C)CN([C@H](C)CO)C(=O)c2cc(NS(=O)(=O)c3ccc(F)cc3)ccc2O1,29*,1,1
C/C(CC(=O)Nc1ccc(Cl)c(Cl)c1)=N\NC(=O)Cc1ccccc1,51*,-3,/
CC(=O)N(C)C[C@@H]1Oc2cc(C#CC3CCCC3)ccc2S(=O)(=O)N([C@@H](C)CO)C[C@H]1C,2,0,0
CCCC(=O)Nc1nnc(/C=C/c2ccc(OC)cc2)s1,-5,-1,0
C[C@H]1CN([C@@H](C)CO)S(=O)(=O)c2ccc(C#Cc3ccc(F)cc3)cc2O[C@@H]1CN(C)C(=O)CN(C)C,8,-2,0
C[C@@H]1CN([C@@H](C)CO)C(=O)c2cc(NC(=O)Nc3ccccc3)ccc2O[C@@H](C)CCCCO[C@H]1CN(C)Cc1ccncc1,-1,/,0
Cn1ccc2c(N3CCCC3)cc3c(c21)C1CCC3O1 (stereo not drawn),-9,0,0
CN(C)C(=O)[C@H]1[C@H](CO)[C@H]2Cn3c(ccc(C4=CCCC4)c3=O)[C@@H]1N2CC1CCCC1,6,-7,0
O=C(Cc1cccnc1)N1CC2(C1)[C@@H](c1ccccc1)[C@@H](CO)N2C(=O)C1CCCCC1,-4,4,0

# Source: PubChem BioAssay (Broad Institute)
